The values below come from ChEMBL document CHEMBL1156148, “Isolation, structure and biological activities of platencin A(2)-A(4) from Streptomyces platensis” (Bioorg Med Chem, 2010).

The test system of test [1] is Staphylococcus aureus. In words: Antibacterial activity against Staphylococcus aureus Lin after 20 hrs by NCCLS method in presence of 50 % serum. In kind it is functional.
Test [2] deals with Enterococcus faecalis. In words: Antibacterial activity against Enterococcus faecalis CL8516 after 20 hrs by NCCLS method. In kind it is functional. The note with it: CL8516, 20 h. An outline of the steps: (§1)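 Twofold serial broth dilution in cation-adjusted Mueller Hinton broth per NCCLS guidelines. Inoculum 10^5 CFU/mL, incubated at 37 °C for 20 h with compound in growth medium. MIC taken as the lowest concentration preventing visible growth.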

For test [3], the system named is Bacillus subtilis. In words: Antibacterial activity against Bacillus subtilis MB964 after 20 hrs by NCCLS method. In kind it is functional. Conditions: MB964, 20 h. An outline of the steps:
as §1

The subject of test [4] is Staphylococcus aureus. In words: Antibacterial activity against Staphylococcus aureus Smith after 20 hrs by NCCLS method. The test is classed as functional. Put shortly: as §1
Test [5] relates to Escherichia coli. In words: Antibacterial activity against envelope disrupted Escherichia coli MB5746 after 20 hrs by NCCLS method. In kind it is functional. Conditions: MB5746, 20 h. An outline of the steps: as §1
Test [6] deals with HeLa. In words: Cytotoxicity against human HeLa cells by MTT assay. In kind it is functional, cell-based. Background: Formazan colour is commonly taken as a measure of viable cells.
Test [7] can be described thus: Inhibition of Staphylococcus aureus FAS2 assessed as 2-[14C]malonyl-CoA incorporation after 90 mins by scintillation counting. An outline of the steps:
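Partially purified S. aureus fatty-acid synthesis enzyme mix (1.26 µg) preincubated 20 min at room temperature with serially diluted compound. Buffer: 100 mM sodium phosphate pH 7.0, EDTA, NADPH, NADH, DTT, β-mercaptoethanol, 20 µM octanoyl-CoA (or lauroyl-CoA), 4% DMSO, 5 µM ACP. Started with 4 µM final [2-14C]malonyl-CoA, run 90 min at 37 °C, stopped with perchloric acid, and counted by scintillation on phospholipid-coated flash plates.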

The test system of test [8] is Staphylococcus aureus. As to the kind of experiment: Antibacterial activity against Staphylococcus aureus expressing FabF antisense plasmid S1-1941 assessed as minimum concentration required to produce differential zone of clearance after 18 hrs by antisense two-plate differential sensitivity cellular assay relative to control. The test is classed as functional. An outline of the steps:
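S. aureus RN450 carrying the fabF antisense plasmid S1–1941, plus a vector-only control strain, grown 18–20 h at 37 °C in LB with 34 µg/mL chloramphenicol. Seeded at 1:1000 of OD 3.0 into LB agar with 0.2% glucose and 15 µg/mL chloramphenicol; antisense plates also got 50 mM xylose. Samples added to agar wells, incubated 18 h at 37 °C, and zones measured. MDC was found by twofold serial dilution.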

Test [9] concerns Candida albicans. As to the kind of experiment: Antifungal activity against Candida albicans after 20 hrs by NCCLS method. In kind it is functional. An outline of the steps:
as §1

The subject of test [10] is Haemophilus influenzae. As to the kind of experiment: Antibacterial activity against Haemophilus influenzae MSD2261 after 20 hrs by NCCLS method. The note with it: MSD2261, 20 h. In kind it is functional. Put shortly:
as §1

The test system of test [11] is Escherichia coli. As to the kind of experiment: Antibacterial activity against wild type Escherichia coli MB2884 after 20 hrs by NCCLS method. The test is classed as functional. Conditions: MB2884, 20 h. Put shortly: as §1

The structures appear in SMILES notation. In brackets after ≈: the same amount, converted by molar mass. Bounds are passed on as bounds.

A word on the IC50: it is the concentration that inhibits the measured activity by half. Regarding `C[C@@]1(O)C[C@@]23C=CC(=O)[C@@](C)(CCC(=O)Nc4c(O)ccc(C(=O)O)c4O)[C@@H]2C[C@@H]1CC3` [PLATENCIN A4], the MIC in [1] is more than 64 µg/mL; in test [2] it was more than 64 µg/mL; in [3], more than 64 µg/mL; in test [4], more than 64 µg/mL; in test [5] it was 32 µg/mL (≈ 72.2 µM); in [9], more than 64 µg/mL. Besides, the MIC in test [10] and in test [11] was more than 64 µg/mL in each case. Further, the IC50 was more than 100 µM in test [6] and 25.1 µg/mL (≈ 56.6 µM) in test [7]. Besides, the Activity in test [8] worked out at 100 µg/mL.

As for `C=C1C[C@@]23C=CC(=O)[C@@](C)(CCC(=O)Nc4c(O)ccc(C(=O)O)c4O)[C@@H]2C[C@@H]1CC3` [PLATENCIN], the MIC is 8 µg/mL in [1]; 2 µg/mL (≈ 4.7 µM) in [2]; 1 µg/mL (≈ 2.35 µM) in test [3]; 0.5 µg/mL (≈ 1.18 µM) in [4]; 2 µg/mL (≈ 4.7 µM) in [5]; more than 64 µg/mL in [9]. Besides, the MIC is 64 µg/mL (≈ 150 µM) in test [10] and more than 64 µg/mL in [11]. The IC50 worked out at 86 µM in test [6] and 12 µg/mL (≈ 28.2 µM) in [7]. Further, the Activity in test [8] came out at 0.2 µg/mL.

For the compound `C=C1[C@H]2CC[C@@]3(C=CC(=O)[C@@](C)(CCC(=O)Nc4c(O)ccc(C(=O)O)c4O)[C@@H]3C2)[C@H]1O` [PLATENCIN A3], the MIC was more than 64 µg/mL in test [1]; 64 µg/mL (≈ 145 µM) in [2]; 64 µg/mL (≈ 145 µM) in [3]; 16 µg/mL (≈ 36.2 µM) in [4]; 16 µg/mL (≈ 36.2 µM) in test [5]; more than 64 µg/mL in test [9]. The MIC in [10] was 64 µg/mL (≈ 145 µM); in test [11] it was more than 64 µg/mL. For the same compound, the IC50 in test [6] is more than 100 µM; in [7], 7.1 µg/mL (≈ 16.1 µM). For the same compound, in test [8], the Activity is 20 µg/mL.
